Measurements: ChEMBL document CHEMBL1144398, “Structure-based design, parallel synthesis, structure-activity relationship, and molecular modeling studies of thiocarbamates, new potent non-nucleoside HIV-1 reverse transcriptase inhibitor isosteres of phenethylthiazolylthiourea derivatives” (J Med Chem, 2005)

How the values were obtained:
[1] = tested on: MT4; assay: Ratio of CC50 to that of EC50 determined in MT-4 cells; assay type: functional
Outline: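 Selectivity index, calculated as CC50/EC50. CC50 came from MTT viability of mock-infected MT-4 cells and EC50 from MTT-read protection of HIV-1-infected MT-4 cells from cytopathogenicity, with both run in parallel. Values are means of three experiments.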

[2] = tested on: MT4; assay: Effective concentration require to protect MT-4 cells from human immunodeficiency virus type 1 induced cytopathogenicity was determined by MTT method; assay type: functional, cell-based
Outline: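 MT-4 cells infected with HIV-1, with test compounds added. Protection from virus-induced cytopathogenicity was read by MTT. EC50 is the concentration giving 50% protection. Values are means of three separate experiments, with variation among triplicates under 10%. Trovirdine served as the reference.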

[3] = tested on: MT4; assay: Cytotoxic concentration required to reduce the viability of mock infected MT-4 cells determined by MTT method; assay type: functional; settings: Homo sapiens
Outline: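 Viability of mock-infected MT-4 cells, assayed in parallel with the antiviral test, read by MTT. CC50 is the concentration that lowers viability by 50%. Values are means of three separate experiments, with variation among triplicates under 10%. The highest concentration tested was 100 µM.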

SMILES	SI [1]	EC50 [2] [µM]	CC50 [3] [µM]
O=C(O)c1ccccc1C(=O)NCCO/C(S)=N\c1ccccc1F	>200	0.5	> 100
Cc1cccc(NC(=S)OCCNC(=O)c2ccccc2C(=O)O)c1	>20	5	> 100
O=C(O)c1ccccc1C(=O)NCCO/C(S)=N\c1ccc([N+](=O)[O-])cc1	>333	0.3	> 100
CC(COC(=S)Nc1ccc(Cl)cc1)N1C(=O)c2ccccc2C1=O (centres undefined)	880	0.05	44
COc1ccccc1/N=C(/S)OCCNC(=O)c1ccccc1C(=O)O	>1.5	65	> 100
O=C1c2ccccc2C(=O)N1CCOC(=S)NC1CCCCC1	>333	0.3	> 100
COc1cccc(NC(=S)OCCNC(=O)c2ccccc2C(=O)O)c1	>38.5	2.6	> 100
CCOC(=O)c1ccc(NC(=S)OCCN2C(=O)c3ccccc3C2=O)cc1	>4.3	23	> 100
O=C1c2ccccc2C(=O)N1CCOC(=S)Oc1ccc(Cl)cc1	–	> 100	> 100
CC(C)c1ccc(NC(=S)OCCN2C(=O)c3ccccc3C2=O)cc1	2350	0.04	94
CC(CN1C(=O)c2ccccc2C1=O)O/C(S)=N/c1ccc(Br)cc1 (centres undefined)	>43.5	2.3	> 100
O=C(O)c1ccccc1C(=O)NCCO/C(S)=N\c1ccccc1[N+](=O)[O-]	–	> 100	> 100
Cc1ccccc1/N=C(/S)OCCN1C(=O)c2ccccc2C1=O	>27	3.7	> 100
COc1ccccc1/N=C(/S)OCCN1C(=O)c2ccccc2C1=O	>17.9	5.6	> 100
O=C1C2CC=CCC2C(=O)N1CCOC(=S)Nc1ccc(Br)cc1 (centres undefined)	>43	2.3	> 100
O=C1c2ccccc2C(=O)N1CCOC(=S)Nc1ccccc1Br	>7.1	14	> 100
O=C1C2C3C=CC(C3)C2C(=O)N1CCOC(=S)Nc1ccc(Cl)cc1 (centres undefined)	>1.5	68	> 100
O=C1c2ccccc2C(=O)N1CCO/C(S)=N\c1ccccc1F	>33	3	> 100

SMILES	SI [1]	EC50 [2] [µM]	CC50 [3] [µM]
CC(CO/C(S)=N/c1ccc([N+](=O)[O-])cc1)N1C(=O)c2ccccc2C1=O (centres undefined)	>167	0.6	> 100
Cc1ccc(OC(=S)OCCN2C(=O)c3ccccc3C2=O)cc1	–	> 100	> 100
O=C1C2CC=CCC2C(=O)N1CCOC(=S)Nc1ccc(Cl)cc1 (centres undefined)	>10.6	9.4	> 100
Cc1ccc2c(c1)C(=O)N(CCOC(=S)Nc1ccc(Cl)cc1)C2=O	>4000	0.025	> 100
O=C1c2ccccc2C(=O)N1CCOC(=S)Nc1cccc(Cl)c1	>50	2	> 100
Cc1cccc2c1C(=O)N(CCO/C(S)=N/c1ccc([N+](=O)[O-])cc1)C2=O	1014	0.07	71
CCOc1ccc(NC(=S)OCCN2C(=O)c3ccccc3C2=O)cc1	>14.3	7	> 100
O=C1c2ccccc2C(=O)N1CCO/C(S)=N\c1ccccc1C(F)(F)F	>1.5	65	> 100
O=C1c2ccccc2C(=O)N1CCO/C(S)=N\c1ccccc1[N+](=O)[O-]	–	> 100	> 100
O=C1c2ccccc2C(=O)N1CCOC(=S)Nc1cccc([N+](=O)[O-])c1	>167	0.6	> 100
O=C1c2ccccc2C(=O)N1CCOC(=S)Nc1ccc(C(F)(F)F)cc1	>2500	0.04	> 100
CC(C)c1ccccc1/N=C(/S)OCCN1C(=O)c2ccccc2C1=O	>2.3	43	> 100
CC(=O)c1cccc(NC(=S)OCCN2C(=O)c3ccccc3C2=O)c1	>23	4.3	> 100
COC(=O)c1ccccc1/N=C(/S)OCCNC(=O)c1ccccc1C(=O)O	–	> 100	> 100
COC(=O)c1cccc(NC(=S)OCCNC(=O)c2ccccc2C(=O)O)c1	–	> 100	> 100
CCc1ccc(NC(=S)OCCN2C(=O)c3ccccc3C2=O)cc1	>1250	0.08	> 100
COc1ccc(NC(=S)OCCNC(=O)c2ccccc2C(=O)O)cc1	>500	0.2	> 100
